# Measured values published in ChEMBL document CHEMBL3763117, “Design, synthesis and biological evaluation of imidazo[2,1-b]thiazole and benzo[d]imidazo[2,1-b]thiazole derivatives as Mycobacterium tuberculosis pantothenate synthetase inhibitors” (Bioorg Med Chem, 2016).
# Calls of active or inactive are those of the source. The calls are words filed in the database; no cut-off is given here.
# Key:
# [1] = system: Mycobacterium tuberculosis; assay: Antimycobacterial activity against Mycobacterium tuberculosis H37Rv ATCC 27294 after 7 days by microplate Alamar blue assay; assay type: functional; details: H37Rv ATCC 27294, 168 h
# Method in brief: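 MABA against M. tuberculosis H37Rv. Inoculum came from LJ medium, resuspended in 7H9-S (7H9, 0.1% casitone, 0.5% glycerol, OADC), adjusted to McFarland No. 1 and diluted 1:20. Two-fold dilutions spanned 50 to 0.78 µg/mL, in duplicate. Plates ran 7 days at 37 °C, then alamar blue was added overnight. MIC was the lowest concentration preventing the blue-to-pink change.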
# [2] = Cytotoxicity against mouse RAW264.7 cells assessed as inhibition of cell viability at 50 uM after 72 hrs by MTT assay; assay type: cell-based; details: read-out: INH
# Method in brief: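 RAW 264.7 mouse macrophages were exposed to compound at 50 µM for 72 h. Viability was read as MTT conversion to formazan.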
# Pantothenate synthetase = target: T1, Pantothenate synthetase (Mycobacterium tuberculosis, UniProt P9WIL5); assay: Inhibition of Mycobacterium tuberculosis pantothenate synthetase using pantoic acid as substrate and beta-alanine as reactant assessed as NAD+ formation by spectrophotmetry in presence of NADH
# T1 sequence (P9WIL5 whole entry): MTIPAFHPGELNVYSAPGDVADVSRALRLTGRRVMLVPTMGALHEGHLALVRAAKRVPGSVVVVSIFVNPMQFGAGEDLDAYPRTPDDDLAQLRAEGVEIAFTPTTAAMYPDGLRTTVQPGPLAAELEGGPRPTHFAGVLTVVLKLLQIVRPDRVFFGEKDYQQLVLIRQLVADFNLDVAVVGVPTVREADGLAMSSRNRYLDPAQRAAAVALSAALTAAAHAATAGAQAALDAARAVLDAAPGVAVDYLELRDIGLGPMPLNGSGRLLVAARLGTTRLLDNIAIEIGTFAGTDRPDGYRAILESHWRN
# Method in brief: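 Recombinant MTB PS (panC, Rv3602c) expressed in E. coli BL21(DE3). Coupled assay in 100 mM HEPES pH 7.8: 0.4 mM NADH, 5 mM pantoic acid, 5 mM β-alanine, 10 mM ATP, 10 mM MgCl2, 1 mM phosphoenolpyruvate, with myokinase, pyruvate kinase and lactate dehydrogenase. Compounds were tested from 25 µM downward. Reaction was started with PS; NADH depletion was read at 340 nm at 37 °C, background-corrected.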
# [3] = system: Mycobacterium tuberculosis; assay: Antimycobacterial activity against nutrient starved Mycobacterium tuberculosis H37Rv assessed as reduction in bacterial load at 10 ug/ml incubated for 7 days measured after 28 days by microplate reader analysis; assay type: functional
# Method in brief: (§1)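 H37Rv grown in 7H9/OADC, pelleted, washed twice and resuspended in PBS. It was starved in sealed bottles at 37 °C for 6 weeks. Cultures were exposed to drug at 10 µg/ml for 7 days at 37 °C. Ten-fold dilutions to 10^-6 in 7H9/OADC were plated in triplicate and incubated 28 days at 37 °C without agitation. Wells with visible growth were scored and MPN calculated.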
# Mycobacterium marinum [4] = assay: Antimycobacterial activity against Mycobacterium marinum ATCC BAA-535 infected in Zebra fish model assessed as reduction in bacterial load at 10 mg/kg, po administered for 7 days measured after 14 days by MPN assay; assay type: functional
# Method in brief: (§2)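 Adult zebra fish infected with M. marinum ATCC BAA-535 (grown at 30 °C in Middlebrook 7H9 broth). Oral treatment began 7 days post infection and ran for 7 days. Fish were then sacrificed and homogenised in 7H9 broth. Homogenate was serially diluted to 10^-6, plated in 48-well plates and incubated at 30 °C. Bacterial count was by MPN.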
# Mycobacterium marinum [5] = assay: Antimycobacterial activity against Mycobacterium marinum ATCC BAA-535 infected in Zebra fish model assessed as reduction in bacterial load at 5 mg/kg, po administered for 7 days measured after 14 days by MPN assay; assay type: functional; method in brief: as §2
# [6] = system: Mycobacterium tuberculosis; assay: Antimycobacterial activity against nutrient starved Mycobacterium tuberculosis H37Rv assessed as reduction in bacterial load for 7 days measured after 28 days by microplate reader analysis; assay type: functional; method in brief: as §1
smiles,measurement,setting,value
CCOc1ccc(NC(=O)c2c(C)nc3sc4ccccc4n23)cc1,MIC,[1],42 µM
same,"cytotoxicity at 72 h, 50 µM",[2],52.7%
same,IC50,Pantothenate synthetase,2100 nM
Cc1nc2sc3ccccc3n2c1C(=O)Nc1ccc(Br)cc1,MIC,[1],16.2 µM
same,"cytotoxicity at 72 h, 50 µM",[2],20.9%
same,IC50,Pantothenate synthetase,520 nM
Cc1nc2sccn2c1C(=O)NNC(=O)C1CCCCC1,MIC,[1],20.4 µM
same,"cytotoxicity at 72 h, 50 µM",[2],31.2%
same,IC50,Pantothenate synthetase,5380 nM
Cc1nc2sccn2c1C(=O)Nc1ccc(Br)cc1,Activity,[3],2 deltalog10CFU/ml
same,MIC,[1],2.32 µM
same,"cytotoxicity at 72 h, 50 µM",[2],32.3%
same,IC50,Pantothenate synthetase,690 nM
Cc1nc2sc3ccccc3n2c1C(=O)N/N=C/c1ccc(Br)cc1,MIC,[1],15.1 µM
same,"cytotoxicity at 72 h, 50 µM",[2],10.1%
same,IC50,Pantothenate synthetase,1020 nM
Cc1nc2sccn2c1C(=O)NC1CCCCC1,MIC,[1],11.8 µM
same,"cytotoxicity at 72 h, 50 µM",[2],32.1%
same,IC50,Pantothenate synthetase,2000 nM
Cc1nc2sccn2c1C(=O)N/N=C/c1ccc(Br)cc1,MIC,[1],34.4 µM
same,"cytotoxicity at 72 h, 50 µM",[2],22.2%
same,IC50,Pantothenate synthetase,1200 nM
Cc1nc2sccn2c1C(=O)N/N=C/c1ccccc1,MIC,[1],23.2 µM
same,"cytotoxicity at 72 h, 50 µM",[2],23.1%
same,IC50,Pantothenate synthetase,580 nM
Cc1nc2sccn2c1C(=O)Nc1ccccc1,MIC,[1],12.1 µM
same,"cytotoxicity at 72 h, 50 µM",[2],14.1%
same,IC50,Pantothenate synthetase,740 nM
Cc1nc2sc3ccccc3n2c1C(=O)NNC(=O)c1cccc2ccccc12,MIC,[1],15.6 µM
same,"cytotoxicity at 72 h, 50 µM",[2],32%
same,IC50,Pantothenate synthetase,1390 nM
Cc1nc2sc3ccccc3n2c1C(=O)N/N=C/c1ccc(N(C)C)cc1,MIC,[1],4.13 µM
same,"cytotoxicity at 72 h, 50 µM",[2],12.1%
same,IC50,Pantothenate synthetase,1460 nM
Cc1nc2sccn2c1C(=O)NNC(=O)c1ccc(Oc2ccccc2)cc1,MIC,[1],7.96 µM
same,"cytotoxicity at 72 h, 50 µM",[2],2.98%
same,IC50,Pantothenate synthetase,1230 nM
COc1cc(/C=N/NC(=O)c2c(C)nc3sccn23)cc(OC)c1OC,MIC,[1],33.4 µM
same,"cytotoxicity at 72 h, 50 µM",[2],1.17%
same,IC50,Pantothenate synthetase,5610 nM
Cc1ccc(C(=O)NNC(=O)c2c(C)nc3sccn23)cc1,Activity,[3],2.1 deltalog10CFU/ml
same,MIC,[1],5.96 µM
same,"cytotoxicity at 72 h, 50 µM",[2],39.2%
same,IC50,Pantothenate synthetase,4990 nM
Cc1nc2sccn2c1C(=O)N/N=C/c1ccc(N(C)C)cc1,MIC,[1],38.2 µM
same,"cytotoxicity at 72 h, 50 µM",[2],6.75%
same,IC50,Pantothenate synthetase,2500 nM
Cc1nc2sccn2c1C(=O)NNC(=O)c1cccc2ccccc12,MIC,[1],17.8 µM
same,"cytotoxicity at 72 h, 50 µM",[2],27.5%
same,IC50,Pantothenate synthetase,640 nM
COc1ccc(NC(=O)c2c(C)nc3sccn23)cc1,MIC,[1],20.7 µM
same,"cytotoxicity at 72 h, 50 µM",[2],58.7%
same,IC50,Pantothenate synthetase,5830 nM
Cc1nc2sccn2c1C(=O)NNC(=O)c1ccccc1,MIC,[1],40.1 µM
same,"cytotoxicity at 72 h, 50 µM",[2],10.3%
same,IC50,Pantothenate synthetase,5310 nM
CC1(C)S[C@@H]2[C@H](NC(=O)[C@H](N)c3ccc(O)cc3)C(=O)N2[C@H]1C(=O)O,Activity,Mycobacterium marinum [4],inactive
Cc1nc2sccn2c1C(=O)NCc1ccccc1,MIC,[1],11.5 µM
same,"cytotoxicity at 72 h, 50 µM",[2],12.7%
same,IC50,Pantothenate synthetase,1060 nM
CC[C@@H](CO)NCCN[C@@H](CC)CO [ETHAMBUTOL],MIC,[1],7.64 µM
same,IC50,Pantothenate synthetase,> 25000 nM
Cc1nc2sc3ccccc3n2c1C(=O)NNC(=O)c1ccccc1,MIC,[1],35.7 µM
same,"cytotoxicity at 72 h, 50 µM",[2],29.7%
same,IC50,Pantothenate synthetase,1100 nM
Cc1nc2sc3ccccc3n2c1C(=O)N/N=C/c1ccc(C(F)(F)F)cc1,MIC,[1],16.5 µM
same,"cytotoxicity at 72 h, 50 µM",[2],16.1%
same,IC50,Pantothenate synthetase,5310 nM
Cc1ccc(C(=O)NNC(=O)c2c(C)nc3sc4ccccc4n23)cc1,MIC,[1],17.1 µM
same,"cytotoxicity at 72 h, 50 µM",[2],53%
same,IC50,Pantothenate synthetase,5830 nM
COc1c(N2C[C@@H]3CCCN[C@@H]3C2)c(F)cc2c(=O)c(C(=O)O)cn(C3CC3)c12 [MOXIFLOXACIN],Activity,Mycobacterium marinum [5],2.9 deltalog10CFU/ml
same,MIC,[6],0.78 µg/mL
NNC(=O)c1ccncc1 [ISONIAZID],Activity,[3],1.1 deltalog10CFU/ml
same,MIC,[1],0.72 µM
same,Activity,Mycobacterium marinum [4],1.8 deltalog10CFU/ml
same,IC50,Pantothenate synthetase,> 25000 nM
same,MIC,[6],0.05 µg/mL
Cc1nc2sc3ccccc3n2c1C(=O)NNC(=O)C1CCCCC1,MIC,[1],17.5 µM
same,"cytotoxicity at 72 h, 50 µM",[2],45.4%
same,IC50,Pantothenate synthetase,2910 nM
Cc1nc2sccn2c1C(=O)N/N=C/c1ccc(C(F)(F)F)cc1,MIC,[1],17.7 µM
same,"cytotoxicity at 72 h, 50 µM",[2],12.8%
same,IC50,Pantothenate synthetase,670 nM
COc1cc(/C=N/NC(=O)c2c(C)nc3sc4ccccc4n23)cc(OC)c1OC,MIC,[1],29.4 µM
same,"cytotoxicity at 72 h, 50 µM",[2],16.2%
same,IC50,Pantothenate synthetase,2070 nM
Cc1nc2sc3ccccc3n2c1C(=O)NC1CCCCC1,MIC,[1],19.9 µM
same,"cytotoxicity at 72 h, 50 µM",[2],13.4%
same,IC50,Pantothenate synthetase,1020 nM
Cc1nc2sc3ccccc3n2c1C(=O)N/N=C/c1ccccc1,MIC,[1],9.35 µM
same,"cytotoxicity at 72 h, 50 µM",[2],34.6%
same,IC50,Pantothenate synthetase,2150 nM
Cc1nc2sc3ccccc3n2c1C(=O)NNC(=O)c1ccc(Oc2ccccc2)cc1,MIC,[1],3.53 µM
same,Activity,Mycobacterium marinum [4],1.5 deltalog10CFU/ml
same,"cytotoxicity at 72 h, 50 µM",[2],10.4%
same,IC50,Pantothenate synthetase,530 nM
Cc1nc2sc3ccccc3n2c1C(=O)NCc1ccccc1,MIC,[1],19.4 µM
same,"cytotoxicity at 72 h, 50 µM",[2],6.62%
same,IC50,Pantothenate synthetase,840 nM
CO[C@H]1/C=C/O[C@@]2(C)Oc3c(C)c(O)c4c(O)c(c(/C=N/N5CCN(C)CC5)c(O)c4c3C2=O)NC(=O)/C(C)=C\C=C\[C@H](C)[C@H](O)[C@@H](C)[C@@H](O)[C@@H](C)[C@H](OC(C)=O)[C@@H]1C [RIFAMPIN],Activity,[3],2.1 deltalog10CFU/ml
same,Activity,Mycobacterium marinum [5],1.9 deltalog10CFU/ml
same,MIC,[6],0.1 µg/mL
Cc1nc2sc3ccccc3n2c1C(=O)Nc1ccccc1,MIC,[1],40.7 µM
same,"cytotoxicity at 72 h, 50 µM",[2],33.2%
same,IC50,Pantothenate synthetase,1030 nM
